Data from the M2OR odorant receptor database.

Key:
Settings in all cases: stereoisomer not certain
OR5M1 T295R M301I = tested on: OR5M1 T295R M301I
Method in brief: (§1)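 Whether a receptor–molecule pair is responsive (active) rests on the original authors' judgment that its measured signal was statistically different from baseline. Pairs without that judgment are non-responsive (inactive). Sources used varied assay methods, commonly transient luciferase assays in mammalian cell lines.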

OR5M10 (Homo sapiens) = OR5M10 (Homo sapiens) (UniProt Q6IEU7)
Chain of OR5M10 (Homo sapiens) (Q6IEU7 whole entry): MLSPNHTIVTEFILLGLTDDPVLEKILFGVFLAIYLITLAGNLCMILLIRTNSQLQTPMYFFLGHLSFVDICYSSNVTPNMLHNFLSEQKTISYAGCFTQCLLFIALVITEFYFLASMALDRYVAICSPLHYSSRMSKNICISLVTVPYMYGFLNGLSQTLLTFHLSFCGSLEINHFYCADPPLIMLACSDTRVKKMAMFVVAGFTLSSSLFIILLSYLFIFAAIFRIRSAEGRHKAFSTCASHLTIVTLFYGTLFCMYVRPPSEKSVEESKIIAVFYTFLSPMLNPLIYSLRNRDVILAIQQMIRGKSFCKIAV
Method in brief: as §1

OR5M11 (Homo sapiens) = OR5M11 (Homo sapiens) (UniProt Q96RB7)
Chain of OR5M11 (Homo sapiens) (Q96RB7 whole entry): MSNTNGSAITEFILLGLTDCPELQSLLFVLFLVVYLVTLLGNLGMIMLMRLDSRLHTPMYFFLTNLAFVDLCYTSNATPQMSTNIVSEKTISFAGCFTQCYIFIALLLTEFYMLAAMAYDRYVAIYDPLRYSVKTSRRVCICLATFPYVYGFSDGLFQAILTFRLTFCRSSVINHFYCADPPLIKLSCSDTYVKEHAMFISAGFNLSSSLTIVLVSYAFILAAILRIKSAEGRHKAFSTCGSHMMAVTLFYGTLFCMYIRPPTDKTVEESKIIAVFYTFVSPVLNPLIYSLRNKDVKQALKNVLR
Method in brief: as §1

OR5M3 N3Y A156T = tested on: OR5M3 N3Y A156T
Method in brief: as §1

OR5M8 (Homo sapiens) = OR5M8 (Homo sapiens) (UniProt Q8NGP6)
Chain of OR5M8 (Homo sapiens) (Q8NGP6 whole entry): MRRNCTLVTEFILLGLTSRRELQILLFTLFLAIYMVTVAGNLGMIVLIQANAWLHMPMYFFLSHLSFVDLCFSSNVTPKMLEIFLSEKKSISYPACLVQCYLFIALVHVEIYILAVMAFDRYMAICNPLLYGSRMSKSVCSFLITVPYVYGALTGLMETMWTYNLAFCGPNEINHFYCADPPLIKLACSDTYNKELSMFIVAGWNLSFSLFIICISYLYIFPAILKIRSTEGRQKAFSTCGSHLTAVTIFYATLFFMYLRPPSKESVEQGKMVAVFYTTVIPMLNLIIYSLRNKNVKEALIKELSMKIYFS
Method in brief: as §1

OR5M9 (Homo sapiens) = OR5M9 (Homo sapiens) (UniProt Q8NGP3)
Chain of OR5M9 (Homo sapiens) (Q8NGP3 whole entry): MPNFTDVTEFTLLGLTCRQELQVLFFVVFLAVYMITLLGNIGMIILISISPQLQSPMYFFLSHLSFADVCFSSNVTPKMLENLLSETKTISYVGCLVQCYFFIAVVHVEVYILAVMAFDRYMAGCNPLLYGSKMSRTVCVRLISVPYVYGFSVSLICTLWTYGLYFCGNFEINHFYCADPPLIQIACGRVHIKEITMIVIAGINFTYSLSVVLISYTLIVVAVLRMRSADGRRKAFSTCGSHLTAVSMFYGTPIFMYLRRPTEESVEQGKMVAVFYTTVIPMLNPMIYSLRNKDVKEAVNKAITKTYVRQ
Method in brief: as §1

OR5MA L2F C311H = tested on: OR5MA L2F C311H
Method in brief: as §1

OR5MA L2F Q54H C311H = tested on: OR5MA L2F Q54H C311H
Method in brief: as §1

OR5P2 (Homo sapiens) = OR5P2 (Homo sapiens) (UniProt Q8WZ92)
Chain of OR5P2 (Homo sapiens) (Q8WZ92 whole entry): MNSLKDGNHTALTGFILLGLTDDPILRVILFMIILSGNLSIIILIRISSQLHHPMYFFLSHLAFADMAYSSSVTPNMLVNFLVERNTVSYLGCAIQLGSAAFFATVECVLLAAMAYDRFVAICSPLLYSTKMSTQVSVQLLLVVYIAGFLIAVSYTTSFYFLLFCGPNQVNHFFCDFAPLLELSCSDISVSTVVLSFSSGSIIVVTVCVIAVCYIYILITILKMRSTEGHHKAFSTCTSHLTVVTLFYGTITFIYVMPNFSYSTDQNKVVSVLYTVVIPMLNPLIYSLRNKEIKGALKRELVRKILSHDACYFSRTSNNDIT
Method in brief: as §1

OR5P3 L301R = tested on: OR5P3 L301R
Chain of OR5P3 L301R (as listed by the source, stated change not applied): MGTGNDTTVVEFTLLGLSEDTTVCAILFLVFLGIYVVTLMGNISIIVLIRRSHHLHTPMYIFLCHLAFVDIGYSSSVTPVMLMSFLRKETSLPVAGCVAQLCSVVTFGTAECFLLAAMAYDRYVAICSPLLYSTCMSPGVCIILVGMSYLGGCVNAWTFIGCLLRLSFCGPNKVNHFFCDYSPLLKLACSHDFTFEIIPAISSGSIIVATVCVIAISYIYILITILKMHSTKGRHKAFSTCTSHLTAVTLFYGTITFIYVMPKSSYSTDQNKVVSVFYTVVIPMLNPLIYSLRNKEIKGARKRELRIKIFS
Method in brief: as §1

OR5R1 C122R S128G F184L = tested on: OR5R1 C122R S128G F184L
Method in brief: as §1

OR5T1 (Homo sapiens) = OR5T1 (Homo sapiens) (UniProt Q8NG75)
Chain of OR5T1 (Homo sapiens) (Q8NG75 whole entry): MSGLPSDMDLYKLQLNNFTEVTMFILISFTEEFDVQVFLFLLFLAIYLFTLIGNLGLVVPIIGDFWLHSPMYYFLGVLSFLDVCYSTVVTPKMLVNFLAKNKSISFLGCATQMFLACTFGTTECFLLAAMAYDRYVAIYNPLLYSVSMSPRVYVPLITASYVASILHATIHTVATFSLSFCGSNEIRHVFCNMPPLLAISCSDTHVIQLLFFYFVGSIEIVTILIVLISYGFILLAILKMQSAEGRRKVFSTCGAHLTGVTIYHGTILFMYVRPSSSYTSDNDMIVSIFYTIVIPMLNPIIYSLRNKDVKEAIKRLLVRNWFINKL
Method in brief: as §1

OR5T2 (Homo sapiens) = OR5T2 (Homo sapiens) (UniProt Q8NGG2)
Chain of OR5T2 (Homo sapiens) (Q8NGG2 whole entry): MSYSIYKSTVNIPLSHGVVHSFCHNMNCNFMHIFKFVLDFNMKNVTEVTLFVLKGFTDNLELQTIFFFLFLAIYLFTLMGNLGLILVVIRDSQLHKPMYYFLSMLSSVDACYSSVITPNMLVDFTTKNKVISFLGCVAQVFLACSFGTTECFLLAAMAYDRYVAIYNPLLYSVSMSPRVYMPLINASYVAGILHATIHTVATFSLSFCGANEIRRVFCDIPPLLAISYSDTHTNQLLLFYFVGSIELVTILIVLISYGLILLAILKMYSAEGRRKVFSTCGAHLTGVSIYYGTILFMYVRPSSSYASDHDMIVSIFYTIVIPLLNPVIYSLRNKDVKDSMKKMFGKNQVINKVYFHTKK
Method in brief: as §1

OR5T2 S4G = tested on: OR5T2 S4G
Chain of OR5T2 S4G (as listed by the source): as the sequence (Q8NGG2 whole entry) above, with S4G counted along it
Method in brief: as §1

OR5T3 (Homo sapiens) = OR5T3 (Homo sapiens) (UniProt Q8NGG3)
Chain of OR5T3 (Homo sapiens) (Q8NGG3 whole entry): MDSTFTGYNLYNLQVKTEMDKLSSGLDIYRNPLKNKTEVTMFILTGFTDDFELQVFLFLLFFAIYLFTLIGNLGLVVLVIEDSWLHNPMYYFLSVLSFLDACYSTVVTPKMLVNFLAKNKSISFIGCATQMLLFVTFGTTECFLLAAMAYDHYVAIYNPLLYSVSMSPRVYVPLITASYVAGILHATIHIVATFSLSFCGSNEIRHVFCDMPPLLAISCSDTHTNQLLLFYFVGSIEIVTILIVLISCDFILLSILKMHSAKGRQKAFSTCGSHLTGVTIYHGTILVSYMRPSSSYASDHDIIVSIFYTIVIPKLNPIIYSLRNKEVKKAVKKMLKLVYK
Method in brief: as §1

OR5V1 (Homo sapiens) = OR5V1 (Homo sapiens) (UniProt Q9UGF6)
Chain of OR5V1 (Homo sapiens) (Q9UGF6 whole entry): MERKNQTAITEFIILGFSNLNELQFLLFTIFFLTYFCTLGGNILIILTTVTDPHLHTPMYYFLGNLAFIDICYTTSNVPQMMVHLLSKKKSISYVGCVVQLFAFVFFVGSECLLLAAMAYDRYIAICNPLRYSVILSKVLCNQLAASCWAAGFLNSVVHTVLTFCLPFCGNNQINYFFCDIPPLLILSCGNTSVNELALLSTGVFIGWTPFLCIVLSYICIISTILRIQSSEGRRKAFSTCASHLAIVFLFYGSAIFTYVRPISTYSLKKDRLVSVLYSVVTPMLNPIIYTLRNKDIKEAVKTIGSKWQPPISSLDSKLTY
Method in brief: as §1

OR5W2 (Homo sapiens) = OR5W2 (Homo sapiens) (UniProt Q8NH69)
Chain of OR5W2 (Homo sapiens) (Q8NH69 whole entry): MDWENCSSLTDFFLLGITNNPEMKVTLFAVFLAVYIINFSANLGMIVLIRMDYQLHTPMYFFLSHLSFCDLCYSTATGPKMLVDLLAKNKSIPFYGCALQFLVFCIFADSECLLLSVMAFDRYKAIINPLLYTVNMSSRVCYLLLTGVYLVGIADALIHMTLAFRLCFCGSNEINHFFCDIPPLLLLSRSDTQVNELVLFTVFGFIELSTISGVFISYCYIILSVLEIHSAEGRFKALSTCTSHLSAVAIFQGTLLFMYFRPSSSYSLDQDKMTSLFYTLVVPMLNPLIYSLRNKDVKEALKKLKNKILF
Method in brief: as §1

OR5W2 R189C = tested on: OR5W2 R189C
Chain of OR5W2 R189C (as listed by the source, stated change not applied): as the sequence (Q8NH69 whole entry) above, with R189C counted along it
Method in brief: as §1

Measured: odorant receptor agonist call;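 also: active if original authors judged signal statistically different from baseline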

C=CCOC(=O)Cc1ccccc1
inactive: all assays above

Cc1c([N+](=O)[O-])c(C)c([N+](=O)[O-])c(C(C)(C)C)c1[N+](=O)[O-]
inactive: OR5M10 (Homo sapiens) | OR5M11 (Homo sapiens) | OR5M8 (Homo sapiens) | OR5M9 (Homo sapiens) | OR5P2 (Homo sapiens) | OR5T1 (Homo sapiens) | OR5T2 (Homo sapiens) | OR5T3 (Homo sapiens) | OR5V1 (Homo sapiens) | OR5W2 (Homo sapiens)
